ChEMBL document CHEMBL1914446, “Pharmacophore identification, virtual screening and biological evaluation of prenylated flavonoids derivatives as PKB/Akt1 inhibitors” (Eur J Med Chem, 2011)
pIC50: −log10 of the molar value. Blank lines part the entries; values can stand above or below the compound they belong to. Activity calls are given as the source filed them. No cut-off for these calls is given here.

Legend:
[1] = target: T1, RAC-alpha serine/threonine-protein kinase (Homo sapiens, UniProt P31749); experiment: Inhibition of GST-tagged PKB/Akt1 incubated for 5 mins before eNOS substrate and ATP addition measured after 30 mins by kinase assay; settings: for pIC50: read-out: IC50
[2] = test system: PC-3; experiment: Antiproliferative activity against human PC3 after 72 hrs by MTT assay; format: functional, cell-based; settings: PC-3, 72 h
Method in brief: (§1)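 MTT read-out: cells seeded at 4000 per well, attached overnight, exposed to compound over 1.0–100.0 µM for 72 h. MTT solution (5.0 mg/ml) added for a further 4 h at 37 °C, formazan dissolved in DMSO, absorbance at 570 nm. Triplicate wells in three independent experiments; IC50 from dose–effect analysis.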

[3] = test system: OVCAR-8; experiment: Decrease in GSK3-beta protein level in human OVCAR8 cells at 20 uM by Western blot analysis; format: functional, cell-based
Method in brief: (§2)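 OVCAR-8 cells treated, harvested, washed in ice-cold PBS and lysed in immunoprecipitation buffer with NaF, β-glycerophosphate, detergents and PMSF. Debris pelleted at 13,000 rpm for 30 min at 4 °C; protein measured by Bradford. Immunoblots probed for phospho-Akt Ser-473, phospho- and total GSK3, with GAPDH.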

[4] = test system: OVCAR-8; experiment: Down regulation of PKB/Akt phosphorylation at Ser-473 in human OVCAR8 cells at 20 uM by Western blot analysis; format: functional, cell-based; method in brief: as §2
[5] = test system: HL-60; experiment: Antiproliferative activity against human HL60 after 72 hrs by MTT assay; format: functional, cell-based; settings: HL-60, 72 h; method in brief: as §1
[6] = test system: OVCAR-8; experiment: Antiproliferative activity against human OVCAR8 after 72 hrs by MTT assay; format: functional, cell-based; settings: OVCAR-8, 72 h; method in brief: as §1
[7] = test system: OVCAR-8; experiment: Induction of apoptosis in human OVCAR8 cells assessed as apoptotic cells at 20 uM after 72 hrs by Annexin V-FITC/propidium iodide staining-based FACS analysis; format: functional
Method in brief: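 OVCAR-8 cells (5 × 10^4 cells/ml) cultured in flasks and treated with vehicle or compound. After treatment, cells harvested and washed twice in ice-cold PBS, then stained with Annexin V-FITC/propidium iodide and analysed by flow cytometry.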

[8] = test system: OVCAR-8; experiment: Inhibition of PKB/Akt in human OVCAR8 cells assessed as decrease of GSK3-beta phosphorylation at 20 uM after Western blot analysis; format: cell-based; method in brief: as §2
[9] = target: T1, RAC-alpha serine/threonine-protein kinase; experiment: Inhibition of GST-tagged PKB/Akt1 incubated for 5 mins before eNOS substrate and ATP addition at > 50 uM measured after 30 mins by kinase assay
Method in brief: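 HTScan PKB/Akt1 kit: active recombinant GST-Akt1 (4 ng) in kinase buffer (Tris-HCl pH 7.5, MgCl2, β-glycerophosphate, Na3VO4, DTT) preincubated with compound or DMSO vehicle 5 min at room temperature. ATP/substrate cocktail with eNOS substrate added. Reaction stopped with 50 mM EDTA (pH 8.0); activity read per kit instructions. H-89 as positive control.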

T1 sequence (P31749 whole entry): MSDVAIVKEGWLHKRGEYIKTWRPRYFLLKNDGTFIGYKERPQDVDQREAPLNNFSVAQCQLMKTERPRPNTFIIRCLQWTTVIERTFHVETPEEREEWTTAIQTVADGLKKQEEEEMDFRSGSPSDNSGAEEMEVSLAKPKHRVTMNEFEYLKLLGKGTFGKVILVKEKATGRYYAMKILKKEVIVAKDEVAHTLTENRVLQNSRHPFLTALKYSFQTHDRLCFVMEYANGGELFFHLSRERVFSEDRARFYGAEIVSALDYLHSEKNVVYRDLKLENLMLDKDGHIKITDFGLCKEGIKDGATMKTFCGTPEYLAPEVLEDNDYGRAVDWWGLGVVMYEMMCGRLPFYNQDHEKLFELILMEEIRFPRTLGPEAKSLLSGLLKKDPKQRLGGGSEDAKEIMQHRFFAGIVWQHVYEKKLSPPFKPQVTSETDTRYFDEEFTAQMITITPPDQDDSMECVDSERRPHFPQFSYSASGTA

SMILES: CC(C)=CCc1c(O)cc2oc(-c3ccc(O)cc3O)cc(=O)c2c1O
- pIC50 [1]: 4.26

SMILES: CC(C)=CCc1c(O)cc2oc(-c3ccc(O)c(O)c3)cc(=O)c2c1O
- pIC50 [2]: 4.84
- Activity [3]: inactive
- Activity [4]: Active
- pIC50 [5]: 5.60
- pIC50 [1]: 5.27
- pIC50 [6]: 4.62
- Activity [7]: 40.19%
- inhibition [8]: Active

SMILES: CC(C)=CCc1c(O)cc(O)c2c(=O)cc(-c3ccc(O)c(O)c3)oc12
- pIC50 [2]: 4.73
- Activity [3]: inactive
- Activity [4]: Active
- pIC50 [5]: 5.48
- pIC50 [1]: 5.41
- pIC50 [6]: 4.78
- Activity [7]: 49.11%
- inhibition [8]: Active

SMILES: CC(C)=CCc1c(O)cc(O)c(C(=O)/C=C/c2ccc(O)cc2)c1O [DEMETHYLXANTHOHUMOL]
- pIC50 [1]: 3.84

More lines, now with the values ahead:

- pIC50 [1]: 4.07
SMILES: CC(C)=CCc1cc(C(=O)/C=C/c2cccc(O)c2)c(O)cc1O

- IC50 [1]: Not Active
SMILES: Cc1ccc(S(=O)(=O)OC[C@H]2O[C@@H](n3cnc4c(=O)[nH]c(NC(=O)C(C)C)nc43)C[C@H]2O)cc1

- IC50 [1]: Not Active
SMILES: O=c1cc(CSc2nnc(O)n2C2Cc3ccccc3C2)c2ccc(O)cc2o1

- inhibition [9]: 19.6%
- pIC50 [1]: < 4.30
SMILES: CC(=O)Nc1cccc(-n2nnc(SCC(=O)NCc3cccs3)n2)c1

- IC50 [1]: Not Active
SMILES: CC(C)=CCc1cc2c(=O)cc(-c3ccc(O)cc3O)oc2cc1O
